Laboratory results taken from ChEMBL document CHEMBL3351900, “Conjugation of a nonspecific antiviral sapogenin with a specific HIV fusion inhibitor: a promising strategy for discovering new antiviral therapeutics” (J Med Chem, 2014).
In brackets after ≈: the same amount, converted by molar mass. Activity calls are given as the source filed them. No cut-off for these calls is given here. Square brackets hold non-standard residues; d marks the D form. Peptide text beside a SMILES is read from it. * marks the point of attachment. X1 = C=CCOC(=O)[C@]12CC[C@@H](C(=C)C)[C@@H]1[C@H]1CC[C@@H]3[C@@]4(C)CC[C@H](OC(=O)CCc5cn(CC(=O)*)nn5)C(C)(C)[C@@H]4CC[C@@]3(C)[C@]1(C)CC2; βAla = NCCC(=O)O

Tests used:
[1] = Volume of distribution in rat at 4 mg/kg, iv administered as single dose; assay type: ADME, organism-based; set-up: dose 4 mg/kg, route intravenous; settings: in vivo
Procedure, shortened: (§1)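 Rats given one intravenous dose of 4 mg/kg. Peptide measured in plasma over time. Parameters (AUC(0−t), MRT(0−t), t1/2, Vd, Cmax) derived by model-independent analysis.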

[2] = Solubility of the compound in pure water by UV spectrophotometry; assay type: physicochemical
Procedure, shortened: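 About 1 mg of peptide dissolved in 10 μL water or PBS and centrifuged. Supernatant concentration of the tyrosine-containing conjugate determined from UV absorbance at 280 nm.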

[3] = system: Human immunodeficiency virus 1; assay: Antiviral activity against HIV1 3B infected in human MT2 cells assessed as inhibition of viral entry compound treated at 100 nM at 1 hr post infection measured 3 to 4 days post infection by time-of-addition assay
[4] = system: Human immunodeficiency virus 1; assay: Antiviral activity against HIV1 BaL infected in human […] cells assessed as inhibition of viral replication; assay type: functional, organism-based; settings: Human immunodeficiency virus 1, BaL
Procedure, shortened: (§2)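 MT-2 cells (1 × 10⁴) infected with 100 TCID₅₀ virus with or without peptides at graded concentrations. Culture supernatants collected on day 4 postinfection; p24 antigen quantified by ELISA. Percent inhibition and EC₅₀ calculated; tested in triplicate, mean ± standard deviation.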

[5] = molecular target: GP41 (Human immunodeficiency virus 1) (UniProt Q76270); assay: Ratio of EC50 for HIV1 gp41-induced cell-cell fusion between viral envelope expressing human HL2/3 cells to CD4/CCR5 receptor expressing TZM-bl cells with wash out to EC50 for HIV1 gp41-induced cell-cell fusion between viral envelope expressing human HL2/3 cells to CD4/CCR5 receptor expressing TZM-bl cells; assay type: cell-based
Procedure, shortened: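 Peptides preincubated with TZM-bl cells at 37 °C for 1 h, with or without washing away unbound peptide. EC50 compared between washed and unwashed cells, giving the n-fold change. Triplicates, mean ± SD.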

[6] = system: Human immunodeficiency virus 1; assay: Ratio of EC50 for T20-resistant HIV1 NL4-3 harboring gp41 D36G/V38A/N42D mutant infected in human MT2 cells to EC50 for T20-sensitive HIV1 NL4-3 harboring gp41 D36G mutant infected in human MT2 cells; assay type: functional
Procedure, shortened: (§3)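 MT-2 cells (1 × 10⁴) infected with 100 TCID₅₀ of HIV-1 NL4-3 gp41 mutant virus with or without peptide at graded concentrations. Culture supernatants collected on day 4 postinfection and p24 antigen measured by ELISA. Percent inhibition and EC₅₀ calculated, triplicate, mean ± standard deviation. Fold change = EC₅₀ against each mutant divided by EC₅₀ against the D36G strain.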

[7] = Half life in rat liver homogenate at 8 ug/ml; assay type: ADME, tissue-based
[8] = system: Human immunodeficiency virus 1; assay: Ratio of EC50 for T20-resistant HIV1 NL4-3 harboring gp41 D36G/N42T/N43K mutant infected in human MT2 cells to EC50 for T20-sensitive HIV1 NL4-3 harboring gp41 D36G mutant infected in human MT2 cells; assay type: functional; procedure, shortened: as §3
[9] = system: Human immunodeficiency virus 1; assay: Antiviral activity against T20-resistant HIV1 NL4-3 harboring gp41 D36G/V38A/N42T mutant infected in human MT2 cells; assay type: functional, organism-based; procedure, shortened: as §2
[10] = system: Human immunodeficiency virus 1; assay: Antiviral activity against T20-resistant HIV1 NL4-3 harboring gp41 D36G/V38E/N42S mutant infected in human MT2 cells; assay type: functional, organism-based; procedure, shortened: as §2
Rattus norvegicus [11] = assay: AUC (0 to t) in rat at 4 mg/kg, iv administered as single dose; assay type: ADME, organism-based, Plasma; set-up: dose 4 mg/kg, route intravenous; settings: in vivo; procedure, shortened: as §1
[12] = system: Human immunodeficiency virus 1; assay: Ratio of EC50 for T20-resistant HIV1 NL4-3 harboring gp41 D36G/V38A mutant infected in human MT2 cells to EC50 for T20-sensitive HIV1 NL4-3 harboring gp41 D36G mutant infected in human MT2 cells; assay type: functional; procedure, shortened: as §3
[13] = Selectivity index, ratio of CC50 for human MT2 cells to EC50 for HIV1 3B infected in human MT2 cells; assay type: toxicity, cell-based; settings: read-out: Ratio CC50/EC50
[14] = Half life of the compound at 8 ug/ml by proteinase K digestion assay; assay type: ADME
[15] = Cytotoxicity against human MT2 cells after 4 days by XTT assay; assay type: cell-based
Procedure, shortened: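 MT-2 cells (5 × 10⁵/mL) mixed with equal volumes of graded conjugate concentrations and held at 37 °C for 4 days. XTT (1 mg/mL) with 0.02 μM phenazine methosulfate added for 4 h, then A450 read. CC50 calculated from the dose–response.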

[16] = system: Human immunodeficiency virus 1; assay: Antiviral activity against T20-resistant HIV1 NL4-3 harboring gp41 D36G/N42T/N43K mutant infected in human MT2 cells; assay type: functional, organism-based; procedure, shortened: as §2
Rattus norvegicus [17] = assay: Half life in rat at 4 mg/kg, iv at 4 mg/kg, iv administered as single dose; assay type: ADME, organism-based; settings: in vivo; procedure, shortened: as §1
[18] = Half life in rat kidney homogenate at 8 ug/ml; assay type: ADME, tissue-based
[19] = system: Human immunodeficiency virus 1; assay: Antiviral activity against T20-sensitive HIV1 NL4-3 harboring gp41 D36G mutant infected in human MT2 cells; assay type: functional, organism-based; procedure, shortened: as §2
[20] = system: Human immunodeficiency virus 1; assay: Antiviral activity against HIV1 3B infected in human MT2 cells assessed as inhibition of viral p24 antigen production by ELISA; assay type: functional, organism-based; settings: Human immunodeficiency virus 1, 3B; procedure, shortened: as §2
[21] = Mean residence time in rat at 4 mg/kg, iv administered as single dose; assay type: ADME, organism-based; set-up: dose 4 mg/kg, route intravenous; settings: in vivo; procedure, shortened: as §1
[22] = system: Human immunodeficiency virus 1; assay: Ratio of EC50 for T20-resistant HIV1 NL4-3 harboring gp41 D36G/V38E/N42S mutant infected in human MT2 cells to EC50 for T20-sensitive HIV1 NL4-3 harboring gp41 D36G mutant infected in human MT2 cells; assay type: functional; procedure, shortened: as §3
[23] = system: Human immunodeficiency virus 1; assay: Antiviral activity against T20-resistant HIV1 NL4-3 harboring gp41 D36G/V38A/N42D mutant infected in human MT2 cells; assay type: functional, organism-based; procedure, shortened: as §2
Rattus norvegicus [24] = assay: Cmax in rat at 4 mg/kg, iv administered as single dose; assay type: ADME, organism-based; set-up: dose 4 mg/kg, route intravenous; settings: in vivo; procedure, shortened: as §1
[25] = system: Human immunodeficiency virus 1; assay: Ratio of EC50 for T20-resistant HIV1 NL4-3 harboring gp41 D36G/V38A/N42T mutant infected in human MT2 cells to EC50 for T20-sensitive HIV1 NL4-3 harboring gp41 D36G mutant infected in human MT2 cells; assay type: functional; procedure, shortened: as §3
[26] = system: Human immunodeficiency virus 1; assay: Antiviral activity against T20-resistant HIV1 NL4-3 harboring gp41 D36G/V38A mutant infected in human MT2 cells; assay type: functional, organism-based; procedure, shortened: as §2

## C=CCOC(=O)[C@]12CC[C@@H](C(=C)C)[C@@H]1[C@H]1CC[C@@H]3[C@@]4(C)CC[C@H](OC(=O)CCc5cn(CC(=O)NCCCC[C@H](NC(=O)CCNC(=O)[C@H](CC(C)C)NC(=O)[C@H](CC(C)C)NC(=O)[C@H](CCC(=O)O)NC(=O)[C@H](CCC(N)=O)NC(=O)[C@H](CCC(=O)O)NC(=O)[C@H](CC(N)=O)NC(=O)[C@H](CCCCN)NC(=O)[C@H](CCC(=O)O)NC(=O)[C@H](CCC(N)=O)NC(=O)[C@H](CCC(N)=O)NC(=O)[C@H](CC(N)=O)NC(=O)[C@H](CCC(N)=O)NC(=O)[C@H](CO)NC(=O)[C@H](CCC(=O)O)NC(=O)[C@H](CCC(=O)O)NC(=O)[C@@H](NC(=O)[C@H](CC(C)C)NC(=O)[C@H](CO)NC(=O)[C@H](Cc6cnc[nH]6)NC(=O)[C@@H](NC(=O)[C@H](CC(C)C)NC(=O)[C@H](CO)NC(=O)[C@@H](NC(=O)[C@H](Cc6ccc(O)cc6)NC(=O)[C@H](CC(N)=O)NC(=O)[C@H](CC(N)=O)NC(C)=O)[C@@H](C)O)[C@@H](C)CC)[C@@H](C)CC)C(N)=O)nn5)C(C)(C)[C@@H]4CC[C@@]3(C)[C@]1(C)CC2 (Ac-NNYTSLIHSLIEESQNQQEKNEQELL[βAla]K(X1)-NH2)
[1]
  Vd: 0.17 L/kg
[2]
  solubility: 18.2 mg/mL (≈ 4.55 mM)
[3]
  inhibition: Active
[4]
  EC50: 6.9 nM
[5]
  Ratio EC50: 11
[6]
  Ratio EC50: 1.2
[7]
  half-life at 8 ug/ml: 48.9 min
[8]
  Ratio EC50: 6.5
[9]
  EC50: 308 nM
[10]
  EC50: 322 nM
Rattus norvegicus [11]
  AUCt: 101 µg·h/mL
[12]
  Ratio EC50: 4.6
[13]
  selectivity ratio: 3350
[14]
  half-life at 8 ug/ml: 54.3 min
[15]
  CC50 at 96 h: 14.3 µM
[16]
  EC50: 192 nM
Rattus norvegicus [17]
  t1/2: 3.13 h
[18]
  half-life at 8 ug/ml: 35.9 min
[19]
  EC50: 29.2 nM
[20]
  EC50: 4.28 nM
[21]
  MRT: 3.18 h
[22]
  Ratio EC50: 11
[23]
  EC50: 34.4 nM
Rattus norvegicus [24]
  Cmax: 0.0404 mg/mL
[25]
  Ratio EC50: 10
[26]
  EC50: 135 nM
